Assay outcomes (PubChem BioAssay)
DNMT1 block: blocks human DNA methyltransferase DNMT1; P26358; DNMT1 molecular beacon, Hinp1I cleavage, fluorescence; inhibition (reported as % activation of signal), % at 10 µM; actives 0.83% (n = 360,000); AID 588458; in the data active = inhibition above about 50%
SUMO1-SIM PPI: SUMO1-SIM interaction modulation; inhibition, % at 20 µM; SUMO1 binding to a labelled peptide, TR-FRET, 1 h; P63165; actives 0.33% (n = 360,000); in the data active = inhibition above about 37%
LMPTP inh: LMPTP (human) inhibition; actives 0.22% (n = 360,000); recombinant LMPTP-A, OMFP fluorogenic substrate, fluorescence intensity; AID 651560; P24666; inhibition, % at 20 µM;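 active = compounds that cut the enzyme signal by at least half of the control window in the single-dose screen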;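 note: plate controls were DMSO wells with enzyme plus substrate for no effect and substrate without enzyme for full effect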
Target sequence (P24666 whole entry, looked up): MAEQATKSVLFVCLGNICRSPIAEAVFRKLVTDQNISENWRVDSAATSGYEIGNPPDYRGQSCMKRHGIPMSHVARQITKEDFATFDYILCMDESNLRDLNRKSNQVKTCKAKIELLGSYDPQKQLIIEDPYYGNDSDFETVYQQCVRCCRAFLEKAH
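Buffer or medium: Bis-Tris pH 6.0, DTT, detergent; Assay system: LMPTP-A enzyme; Quantity: 0.625 nM enzyme; Detection: endpoint fluorescence intensity; Times: 50 min dark incubation at room temperature; Controls: substrate-only low control, DMSO enzyme-plus-substrate high control; Doses: single 20 µM dose; Read-out: percent inhibition versus substrate-only and uninhibited controls; Reagent: 400 µM OMFP.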
STEP inh: STEP (human) phosphatase inhibition; recombinant STEP, OMFP fluorogenic substrate, fluorescence; inhibition, % at 20 µM; actives 0.25% (n = 360,000);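 active = inhibition at 20 µM, scaled per plate between control wells, above about 37%, limit read from the data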;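 note: 0% = DMSO with enzyme and substrate and 100% = substrate only without enzyme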
Target sequence (P54829 whole entry, looked up): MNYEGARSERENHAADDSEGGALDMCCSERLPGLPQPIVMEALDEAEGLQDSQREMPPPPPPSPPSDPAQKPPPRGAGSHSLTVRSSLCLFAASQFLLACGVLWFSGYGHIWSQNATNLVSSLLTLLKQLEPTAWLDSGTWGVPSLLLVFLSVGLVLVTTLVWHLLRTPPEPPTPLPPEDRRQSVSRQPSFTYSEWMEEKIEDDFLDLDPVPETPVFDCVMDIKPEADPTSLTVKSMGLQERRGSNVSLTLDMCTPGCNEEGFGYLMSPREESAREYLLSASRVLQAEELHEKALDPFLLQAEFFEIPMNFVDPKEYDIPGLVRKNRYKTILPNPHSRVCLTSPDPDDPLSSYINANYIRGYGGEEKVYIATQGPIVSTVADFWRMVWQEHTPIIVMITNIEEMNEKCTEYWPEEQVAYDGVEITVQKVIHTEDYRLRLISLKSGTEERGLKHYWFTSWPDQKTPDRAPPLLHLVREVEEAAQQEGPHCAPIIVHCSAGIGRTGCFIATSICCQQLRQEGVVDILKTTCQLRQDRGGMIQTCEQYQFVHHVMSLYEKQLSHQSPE
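Assay system: isolated STEP enzyme / Timing: 20 min at room temperature, dark / Doses: 20 µM, 1% DMSO / Technique: fluorescence intensity, excitation 480 nm, emission 540 nm / Reagent: fluorogenic phosphatase substrate OMFP at 25 µM final / Measure: percent inhibition scaled to no-enzyme and uninhibited-enzyme controls, plate-pattern corrected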
GRK2 inh: human GRK2 inhibition via aptamer displacement; inhibition of aptamer binding, % at 10 µM; actives 0.59% (n = 330,000); bead flow cytometry, FAM-aptamer displacement from GRK2; P25098;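 active = inhibition of aptamer binding above 40%, roughly 3 SD of noise, on plates passing a quality check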;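 note: median bead fluorescence of bound FAM aptamer so fluorescent compounds give negative values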
Scp1 inh: inhibitors of human Scp-1 phosphatase; Recombinant Scp1, phosphopeptide, malachite green phosphate absorbance; actives 0.88% (n = 340,000); Q9GZU7; AID 493091; inhibition, % at 20 µM;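 active = inhibition above about 50% at 20 µM, limit read from the data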;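 note: plate controls were DMSO wells with enzyme for no effect and wells lacking enzyme for full effect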
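Incubation: 45 min enzyme reaction at room temperature / System: truncated SCP-1 phosphatase (76-261aa) / Reagent: Phospho 17-mer peptide substrate / Buffer or medium: Acidic Tris acetate buffer with magnesium and detergent / Signal: absorbance at 630 nm / Doses: one concentration, 20 µM, with 1.0% DMSO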
Scp1 confirm: confirmation of human Scp-1 phosphatase inhibitors. recombinant SCP-1 catalytic domain, phosphate release, malachite green absorbance. inhibition, % at 20 µM. actives 61% (n = 2,500). shares compounds with Scp1 inh;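 note: plate controls were DMSO with enzyme for no effect and buffer wells lacking enzyme for full effect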
MG interference: colorimetric interference in Scp-1 counter-screen; AID 540313; Colorimetric interference counterscreen, malachite green absorbance 630 nm; shares compounds with Scp1 inh; apparent inhibition (interference), % at 20 µM; 2,500 tested, under 10 active;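 note: compounds added after enzyme reaction finished so only phosphate colour detection is probed; plate controls were DMSO wells with completed Scp-1 reaction for no effect and substrate wells lacking enzyme for full effect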
Scp-1 Tm shift: binds human Scp-1, shifting its melting temperature | shares compounds with Scp1 inh | Recombinant SCP1, Sypro Orange thermal shift Tm | thermal shift relative to vanadate control, % at 40 µM | actives 25% (n = 1,500) | AID 540329;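 active = substances whose mean melting-temperature shift, as a percentage of the reference inhibitor's shift, reaches about 5.3%, limit read from the data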;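 note: 0% = Tm of DMSO wells and 100% = Tm with sodium orthovanadate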
DNMT1 interf DR: beacon fluorescence artifact, dose response counter-screen | shares compounds with DNMT1 block | molecular beacon fluorescence, spectral interference counter-screen | IC50, µM | 200 tested, under 10 active; call rule not given here
DNMT1 confirm: confirmation of human DNMT1 inhibitors; AID 602385; shares compounds with DNMT1 block; inhibition, % at 10 µM; actives 8% (n = 2,300); DNMT1 molecular beacon HinP1I cleavage, fluorescence;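 active = average inhibition of at least 30% in the single-concentration confirmation test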
Beacon interf: counter-screen for DNMT1 inhibitors: spectral interference; actives 1% (n = 2,300); DNMT1 molecular beacon spectral interference counterscreen, fluorescence 485/520; activation (fluorescence interference), % at 10 µM; AID 602387; shares compounds with DNMT1 block;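 active = activation of at least 30% at 10 µM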;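 note: DNMT1 catalytic domain with a HinP1I cleavage step and a FAM/dabcyl DNA beacon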
Numbers without * were called inactive; x = no result shown. Compounds with a hit are over-represented: about 2.1% of the library has one in this group of screens.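 Rule for the calls, unless noted: active = inhibition of at least 30% at 20 µM; inactive = the rest.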

SMILES | DNMT1 block | SUMO1-SIM PPI | LMPTP inh | STEP inh | GRK2 inh | Scp1 inh | Scp1 confirm | MG interference | Scp-1 Tm shift | DNMT1 confirm | Beacon interf | others
Cc1ccc(NC(=O)CN2C(=O)N/C(=C/c3cc(C)n(-c4cccc(C(=O)O)c4)c3C)C2=O)cc1 | 84* | 30 | 7 | 18 | x | 59* | 66* | -10 | 6.9* | 10 | -1
O=C(Cc1ccc(S(=O)(=O)N2CCOCC2)s1)Nc1nc2c(s1)CCCC2 | 89* | 22 | 15 | 21 | 0 | 64* | 74* | -4 | 11* | 10 | 2
COc1ccc(S(=O)(=O)N2CCCCCC2)cc1C(=O)N1CCN(c2ccc(F)cc2)CC1 | 0 | 3 | 0 | 2 | x | -6 | x | x | x | x | x
CC(C)[C@H](NC(=O)c1ccco1)C(=O)OCc1cc(=O)n2c(n1)sc1ccccc12 | 84* | 11 | 21 | 0 | 13 | 83* | 59* | -14 | 2 | 17 | -1
O=C(OCc1cc(=O)n2c(n1)sc1ccccc12)c1ccc(O)cc1O | 70* | 4 | 13 | 3 | 1 | 78* | 60* | -12 | 0 | 6 | -7
CC(=O)c1c(C)oc2ccc(NS(=O)(=O)c3ccc(C)cc3)cc12 | 3 | -1 | 3 | 0 | 7 | -4 | x | x | x | x | x
Cc1ccc(CN2C(=O)N/C(=C\c3cccn3-c3cccc(C(=O)O)c3)C2=O)cc1 | 91* | -10 | 4 | 5 | 23 | 64* | 57* | -20 | 0 | 9 | -2
O=C(COc1cccnc1[N+](=O)[O-])Nc1ncc(Cl)cc1Cl | 83* | 15 | 10 | 1 | 12 | 62* | 63* | -13 | 10.0* | 3 | -2
COC(=O)c1cc(=O)nc2sc3ccccc3n12 | 4 | 2 | 0 | -3 | 0 | 0 | x | x | x | x | x
N=C1C(c2nc3ccccc3s2)=C(O)CN1NC(=O)c1c[nH]c2ccccc12 | 65* | -7 | 35 | 37 | 0 | 64* | 54* | -15 | 4 | 2 | 0
CCC1CC(C(=O)O)CC(=O)N1 (stereo not drawn) | -1 | -1 | 0 | -2 | x | x | x | x | x | x | x
Cc1ccc(C)c(S(=O)(=O)Nc2ccc3oc(C)c(C(=O)O)c3c2)c1 | 83* | 51* | 23 | 64* | 28 | 70* | 64* | -13 | 12* | 16 | -1
O=C1NN(c2ccccc2)C(=O)/C1=C/c1ccc(-c2ccc(Cl)c(C(=O)O)c2)o1 | 85* | 20 | 9 | 18 | x | 70* | 62* | -8 | 14* | 12 | 0
O=C(CN1C(=O)NC(c2ccc(F)cc2)C1=O)Nc1ccc2c(c1)OCCO2 (stereo not drawn) | -3 | 4 | 0 | -2 | 0 | 1 | x | x | x | x | x
CC(C)OCCCNc1ncnc2c1[nH]c1ccccc12 | -5 | 3 | 0 | 1 | 0 | -9 | x | x | x | x | x
Cc1cc(C(=O)O)ccc1-c1ccc(/C=C2\NC(=O)N(Cc3ccc(F)cc3)C2=O)o1 | 64* | 29 | 9 | 9 | 0 | 73* | 65* | -6 | 9.4* | 20 | 0
Cc1ccc(NC(=O)CN2C(=O)N/C(=C\c3cccn3-c3cccc(C(=O)O)c3)C2=O)cc1 | 91* | 5 | 15 | 12 | x | 67* | 55* | -20 | 6.2* | 60* | 0 | DNMT1 interf DR=>99
CN(C)c1cccc(C(=O)N/N=C/c2ccccc2F)c1 | -1 | -2 | -1 | 2 | 0 | 6 | x | x | x | x | x
CCOC(=O)c1cccc(-n2cccc2/C=C2\NC(=O)N(CC(=O)O)C2=O)c1 | 0 | -16 | 0 | 0 | 0 | -3 | x | x | x | x | x
Cc1ccc2c(CC(=O)OCc3csc(C)n3)coc2c1 | -2 | -1 | -2 | 2 | 0 | 1 | x | x | x | x | x
CNC(=O)c1[nH]cnc1C(=O)Nc1ccc(OC)cc1 | 2 | 1 | 0 | 2 | 2 | -2 | x | x | x | x | x
O=C(NCC1CC1)Nc1cccs1 | 0 | -3 | -1 | -2 | 0 | -8 | x | x | x | x | x
COc1ccc2c(c1)c(=O)oc1cc(OCC(=O)N3CCc4ccccc4C3)ccc12 | 105* | 24 | 62* | 27 | 17 | 81* | 68* | -19 | -6 | 17 | -2
O=C(Cc1coc2cc3c(cc12)CCC3)OCc1cc(=O)n2c(n1)sc1ccccc12 | 85* | 6 | 9 | 2 | 5 | 63* | 51* | -30 | 6.3* | 1 | 2
CCCn1c(N)c(N2CCCCC2)c(=O)n(CC(=O)Nc2ccccc2C(F)(F)F)c1=O | -2 | -2 | 0 | 2 | 0 | 3 | x | x | x | x | x
SMILES | DNMT1 block | SUMO1-SIM PPI | LMPTP inh | STEP inh | GRK2 inh | Scp1 inh | Scp1 confirm | MG interference | Scp-1 Tm shift | DNMT1 confirm | Beacon interf | others
Cc1cccc(N2NC(=O)/C(=C/c3ccc(-c4ccc(Cl)c(C(=O)O)c4)o3)C2=O)c1 | 84* | 30 | 26 | 21 | x | 71* | 56* | -23 | 12* | 12 | 0
O=C(COc1cccnc1[N+](=O)[O-])Nc1c(Cl)cccc1Cl | -3 | -18 | 0 | 3 | 0 | -12 | x | x | x | x | x
CCOC(=O)Cc1csc(NC(=O)CSc2nc(=O)[nH]c3c2CCC3)n1 | -2 | 1 | 1 | 1 | 2 | -6 | x | x | x | x | x
Cc1cc(/C=N/NC(=O)c2cccc(N(C)C)c2)c(C)n1-c1cc(C(=O)O)cc(C(=O)O)c1 | 81* | 22 | -1 | 17 | x | 66* | 53* | -14 | 7.5* | 9 | 3
O=C(c1coc(=O)c(Br)c1)N1CCOCC1 | 74* | -6 | 13 | 38 | x | 68* | 60* | -12 | -17 | 0 | 0
O=C(OCc1cc(=O)n2c(n1)sc1ccccc12)c1cccc(O)c1 | 98* | 12 | 8 | 0 | 3 | 79* | 58* | -19 | 5 | 23 | 5
O=C(Cc1ccc(S(=O)(=O)N2CCOCC2)s1)Nc1ccc2c(c1)CCC2 | -4 | 0 | 1 | -2 | 0 | 0 | x | x | x | x | x
